This is an account of results in publication PMC9575670 (Journal of Medicinal Chemistry, 2022).

One assay relates to 4T1 cells tumor. Nature of the assay: In vivo antitumor activity, 4T1 xenograft model, 11 day study. The settings on record: G4 DOX: 2 mg/kg IP once in 3 days. Details: species or system BALB/c mice. In outline:
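BALB/c mice received 4T1 cells (1 × 10^5/mouse) subcutaneously into the left mammary fat pad. Caliper volume = length × width²/2. At about 50 mm³, mice were allocated to four groups, unrandomized and unblinded. All dosing was IP: 0.9% saline vehicle; test compound 0.711 or 1.422 mg/kg (days 1–3) then 14.22 or 28.44 mg/kg (days 4–11); doxorubicin 2 mg/kg every 3 days. Tumours were excised on day 12 and volume and mass measured; one-way ANOVA.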

For another assay, the system named is tubulin. In words: In vitro tubulin polymerization assay. In kind it is biochemical. The settings on record: 20 μM, compared to vehicle control.
The test system of assay [1] is breast cancer (MCF-7) cell line. Nature of the assay: MTT in vitro antiproliferation assay, MCF-7. It counts as cell-based. The settings on record: Homo sapiens, MCF7, 24 h, read-out: IC50 ± SD MCF-7.
In assay [2] the test system is lung normal (MRC-5) cell line. In words: MTT in vitro antiproliferation assay, MRC-5. In kind it is cell-based. The settings on record: Homo sapiens, MRC5, 24 h, read-out: IC50 ± SD MRC-5.
Assay [3] has as its system pancreatic cancer (ASPC-1) cell line. In words: MTT in vitro antiproliferation assay, ASPC-1. It counts as cell-based. The settings on record: Homo sapiens, ASPC1, 24 h, read-out: IC50 ± SD ASPC-1.
Assay [4] relates to cancer cell lines (ASPC-1, A549, MCF-7, HCT 116). In words: MTT in vitro antiproliferation assay, cancer cell line panel. As to conditions: for selectivity index (SI) / cancer cell selectivity over normal cells (MRC-5), range: range over cancer cell lines vs MRC-5; for pIC50: Homo sapiens, 24 h, read-out: IC50 values in cancer cell lines (range). In kind it is cell-based, human.

The subject of assay [5] is lung cancer (A549) cell line. Nature of the assay: MTT in vitro antiproliferation assay, A549. In kind it is cell-based, human. The settings on record: for pIC50: Homo sapiens, A549, 24 h, read-out: IC50 ± SD A549; for selectivity index (SI), cancer cells (A549) over normal cells (MRC-5): IC50 MRC-5 / IC50 A549.
Assay [6] concerns colon cancer (HCT 116) cell line. In words: MTT in vitro antiproliferation assay, HCT 116. It counts as cell-based. As to conditions: Homo sapiens, HCT-116, 24 h, read-out: IC50 ± SD HCT 116.
Assay [7] has as its system normal CCD-18Co cell line. Nature of the assay: MTT in vitro antiproliferation assay, CCD-18Co. It counts as cell-based. As to conditions: Homo sapiens, 24 h, read-out: IC50 ± SD CCD-18Co.
In assay [8] the test system is lung normal IMR-90 cell line. In words: MTT in vitro antiproliferation assay, IMR-90. It counts as cell-based. As to conditions: Homo sapiens, IMR-90, 24 h, read-out: IC50 ± SD IMR-90.
A further assay deals with MCF-7 cells. Nature of the assay: Cell cycle analysis by flow cytometry. In kind it is cell-based, human. The settings on record: MCF-7, up to 1.0 μM, 24 h, compared to vehicle. For orientation: A flow cytometer gives signals particle by particle.
The subject of another assay is A549 cells. Nature of the assay: Cell cycle analysis by flow cytometry. In kind it is cell-based, human. The settings on record: A549, up to 1.0 μM, 24 h, compared to vehicle.

pIC50: −log10 of the molar value.

For the molecule `COc1cccc2c1C(=O)c1c(O)c3c(c(O)c1C2=O)C[C@@](O)(C(=O)CO)C[C@@H]3O[C@H]1C[C@H](N)[C@H](O)[C@H](C)O1` [doxorubicin], in the assay on 4T1 cells tumor, the “average tumor mass reduction at the endpoint” value came out at 14.5% and the “average tumor volume reduction at the endpoint compared to G1” value is 29.4%.
`CC(=O)O[C@H]1C(=O)[C@@]2(C)[C@H]([C@H](OC(=O)c3ccccc3)[C@]3(O)C[C@H](OC(=O)[C@H](O)[C@@H](NC(=O)c4ccccc4)c4ccccc4)C(C)=C1C3(C)C)[C@]1(OC(C)=O)CO[C@@H]1C[C@@H]2O` [PCL, paclitaxel]: the “effect on tubulin polymerization” value in the assay on tubulin is listed as “enhanced the tubulin polymerization”.
Turning to `COC(=O)Nc1nc2ccc(C(=O)c3cccs3)cc2[nH]1` [NOZ, nocodazole], the pIC50 in assay [1] is 5.13; in assay [2], 4.92; in assay [3] it was 4.98; in assay [5] it was 4.97; in assay [6] it was 5.17. Further, the “effect on tubulin polymerization” value with tubulin was “inhibited”. In addition, the “selectivity index (SI) / cancer cell selectivity over normal cells (MRC-5), range” value in assay [4] is listed as 1.1–1.8. Besides, the “selectivity index (SI), cancer cells (A549) over normal cells (MRC-5)” value in [5] turned out to be 1.2.
Regarding `CCCSc1ccc2nc(NC(=O)OC)[nH]c2c1` [Al, albendazole], the pIC50 in assay [1] was 4.23; in assay [7], 3.92; in assay [2] it was 4.02; in [8] it was 3.55; in assay [3] it was 4.25; in assay [4], 4.14 to 4.28. For the same molecule, the negative logarithm of the IC50 (pIC50) in [5] was 4.14; in assay [6] it was 4.28. Further, the “accumulation of cells in the G2/M phase” value in the assay on MCF-7 cells and in the assay with A549 cells was “slight accumulation of cells in the G2/M phase” each time. The “effect on tubulin polymerization” value in the assay on tubulin is “inhibition of tubulin polymerization”. Besides, in assay [4] (IC50 comparison), the “times lower activity than the CLC and NOZ” value was 7–10. Also, in assay [5], the “selectivity index (SI), cancer cells (A549) over normal cells (MRC-5)” value is listed as 1.32.
`CCCSc1ccc2[nH]c(N[C@H]3O[C@@H](CO)[C@H](O)[C@@H](O)[C@@H]3O)nc2c1` [Al–G, albendazole amine glucose conjugate]: the pIC50 in assay [1] is 3.88; in assay [7], 3.15; in assay [2], 3.05; in assay [8] it was less than 3.00; in assay [3], 3.74; in assay [4], 3.74 to 3.88. Besides, the pIC50 in [5] is 3.86; in [6] it was 3.81. In addition, the “accumulation of cells in the G2/M phase” value in the assay on MCF-7 cells and with A549 cells was “slight accumulation of cells in the G2/M phase” each time. The “effect on tubulin polymerization” value with tubulin is “inhibition of tubulin polymerization”. In addition, in [4], the “selectivity index (SI) / cancer cell selectivity over normal cells (MRC-5), range” value was “five to seven times”.

The pIC50 is −log10 of the IC50, conventionally taken in molar units.
